Sampled rows, rich in hits. Any-hit rate of the full collection: about 2.3%.
PfHsp90 set2 = inhibits growth of yeast expressing Plasmodium falciparum Hsp90. S. cerevisiae expressing PfHsp90, BacTiter-Glo ATP, 48 h; yeast lacking PDR1 and PDR3 efflux regulators. inhibition, % at 9.4 µM. 310,000 compounds, 0.32% hits. AID 504621;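 active = every replicate shows inhibition above about 80%, whatever the replicate mean, limit read from the data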
Rtt109 Vps75 = blocks Candida albicans Rtt109/Vps75 acetyltransferase activity; AID 540336; purified Rtt109/Vps75, ThioGlo CoA-SH fluorescence, 4 h; Q5AAJ8; inhibition, % at 34.9 µM; 330,000 compounds, 0.16% hits;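 active = inhibition of at least 50% in every replicate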
Target sequence (Q5AAJ8 whole entry, looked up): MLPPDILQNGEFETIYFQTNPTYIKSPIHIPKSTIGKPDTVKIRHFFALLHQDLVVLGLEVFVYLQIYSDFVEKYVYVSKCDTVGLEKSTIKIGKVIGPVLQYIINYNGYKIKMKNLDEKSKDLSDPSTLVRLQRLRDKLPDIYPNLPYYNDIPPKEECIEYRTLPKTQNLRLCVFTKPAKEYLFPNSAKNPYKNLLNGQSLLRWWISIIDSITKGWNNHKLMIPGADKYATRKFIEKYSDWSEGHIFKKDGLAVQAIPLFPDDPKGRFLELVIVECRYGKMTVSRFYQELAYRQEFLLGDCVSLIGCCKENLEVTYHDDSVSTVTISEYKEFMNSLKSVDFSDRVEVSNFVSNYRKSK
Arrestin-AP2 inh = blocks beta-arrestin peptide binding to AP2 adaptin; FITC-arrestin peptide / GST-AP2 beads, flow cytometry; AP2 beta2 appendage carries R879A mutation; inhibition, % at 10 µM; 340,000 compounds, 0.31% hits; AID 504490;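 active = inhibition above a set limit, near 3 SD of compounds lacking own fluorescence, cut at about 54% in these data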
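Measured by: flow cytometry, FL1 (488/535 nm); Material: AP2 appendage R879A on GSH beads; Evaluation: percent response; Timing: pre-incubation 12 min, peptide binding 1 h, room temperature; Also added: 50 nM FITC-arrestin peptide; Medium: PBS with 0.05% Tween 20 and 0.1% BSA.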
Env fusion inh = blocks HIV Env-driven cell-cell fusion. HeLa-JRFL Env/CEM21 cell fusion, luciferase. inhibition, % at 12.3 µM. 360,000 compounds, 1.1% hits;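 active = mean replicate inhibition score of at least 50 and every replicate individually at or above 50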
PAX8 reporter = inhibitors of PAX8 transcriptional activity in RMG-I cells; RMG-I TPO-luciferase reporter, SteadyGlo, 24 h; inhibition, % at 12.6 µM; 360,000 compounds, 1.2% hits;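 active = mean replicate inhibition at least 60% with every replicate also reaching 60%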;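 note: luciferase light reporting Pax8 driven TPO promoter activity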
N-glyco inh = N-linked glycosylation inhibition. reporter increase, % at 12.5 µM. 360,000 compounds, 0.23% hits. D54 ERlucT glycosylation luciferase reporter, 24 h; percent of 100 nM tunicamycin response;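 active = mean luciferase reporter signal, scaled so untreated is 0 and the glycosylation-blocking control 100, at or above a set limit in every replicate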;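 note: luciferase carries N-glycosylation sites so blocking glycosylation raises the light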
Hits are given with their value; – = inactive; · = no result given; [ ] = dose if it differs, or a comment.

SMILES	PfHsp90 set2	Rtt109 Vps75	Arrestin-AP2 inh	Env fusion inh	PAX8 reporter	N-glyco inh
O=C(NCc1ccc2c(c1)OCO2)C(C(=O)c1ccccc1)n1cc(Cl)ccc1=O (stereo not drawn)	–	–	–	·	85	–
O=C(Cc1ccccn1)NCC[C@H]1CC[C@@H](NC(=O)Nc2ccc(C(F)(F)F)cc2)[C@@H](CO)O1	·	·	·	–	–	·
COc1cc(C(=O)/C=C/c2cccnc2)c([N+](=O)[O-])cc1OC	–	–	–	–	94	–
Cc1noc(C)c1S(=O)(=O)Nc1ccc2c(c1)C(=O)N([C@@H](C)CO)C[C@@H](C)[C@H](CN(C)C(=O)c1ccccc1)OCCCC[C@H](C)O2	·	·	·	–	–	·
COc1ccc([Si](C)(C)[C@@H]2[C@@H](CCn3cc(CCO)nn3)O[C@]3(C(=O)N(Cc4ccc(N5CCOC5=O)cc4)c4ccccc43)[C@H]2C)cc1	·	·	·	–	·	·
C[C@H]1CN([C@@H](C)CO)C(=O)Cc2cc(N(C)C)ccc2O[C@H]1CN(C)CC1CC1	·	·	·	59[16.7 µM]	–	·
COc1ccc(NC(=O)N2CC[C@@H]3[C@H]2c2cc(-c4ccc(F)cc4)ccc2N(C)[C@H]3CO)cc1	·	·	·	·	71	·
Cn1cnc(S(=O)(=O)N2C[C@H](O)COC[C@H]3O[C@H](CC(=O)NCc4ccc(F)cc4)CC[C@@H]32)c1	·	·	·	·	–	·
O=C(C[C@@H]1C=C[C@@H](NC(=O)Nc2ccccc2F)[C@H](CO)O1)NCc1ccc(-c2ccccc2)cc1	·	·	·	–	–	·
O=c1c(-c2ccccc2)c(-c2ccccc2)oc2cc(O)cc(O)c12	123	–	–	–	–	–
O=C(C[C@@H]1CC[C@@H]2[C@H](COC[C@@H](O)CN2CC2CCOCC2)O1)N1CCOCC1	·	·	·	·	–	·
CO[C@H]1CN(C)C(=O)c2ccc(NC(=O)c3cc(C)on3)cc2OC[C@H](C)N(C(C)=O)C[C@@H]1C	·	·	·	·	–	·
Cn1c(NC(=O)C[n+]2cc(-c3ccc(Cl)c(Cl)c3)n3c2CCC3)cc(=O)n(C)c1=O	–	–	–	–	–	–
C=CCc1cc(C)ccc1OCCOCCC(C(=O)OCC)C(=O)OCC	–	–	–	·	79	–
N#C/C(=C\c1ccc(N2CCCCC2)o1)C(=O)Nc1cccc(Br)c1	–	–	–	–	–	–
C=CCN1C(=O)[C@]2(O[C@H](CCO)[C@@H]([Si](C)(C)c3ccc(OC)cc3)[C@@H]2C)c2cc(I)ccc21	·	·	·	–	105.3	·
COc1ccc(NC(=O)Nc2nnc(-c3cccs3)s2)cc1	–	62	–	–	–	–
COc1cccc(S(=O)(=O)N[C@@H]2CC[C@H](CCN)O[C@H]2CO)c1	·	·	·	66[16.7 µM]	–	·
C[C@@H]1CCCCO[C@@H](CN(C)C)[C@H](C)CN([C@@H](C)CO)C(=O)c2cc(NC(=O)Nc3cccc4ccccc34)ccc2O1	·	·	·	–	–	·
COc1ccc(COCC23N=C4SCc5ccccc5CN4[C@H](c4ccccc4O2)[C@H]3CO)cc1	·	·	·	–	–	·
COc1ccc(N(C(=O)CCl)C(C(=O)NCCc2ccccc2)c2cccs2)cc1Cl (stereo not drawn)	–	–	–	–	104.2	–
C[C@@H]1CN([C@@H](C)CO)C(=O)c2cc(-c3ccccc3F)cnc2O[C@H]1CN(C)Cc1cccc(C(=O)O)c1	·	·	·	–	·	·
C[C@H]1CN([C@@H](C)CO)C(=O)CCCn2cc(nn2)CO[C@@H]1CN(C)Cc1cccc(C(=O)O)c1	·	·	·	·	–	·
COC(=O)c1ccc2c(c1)C(NC(C)=O)CCc1cc(OC)c(OC)c(OC)c1-2 (stereo not drawn)	–	–	–	–	85	–
Cc1cc(N2CCC(C(=O)N3CCN(c4cccc(C)c4C)CC3)CC2)n2ncnc2n1	·	–	–	67	·	–
COc1cc2oc(=O)cc(-c3ccc(-c4ccc(CO)cc4)cc3)c2c(OC)c1OC	–	–	–	118	–	–
C[C@H]1CN([C@@H](C)CO)C(=O)Cc2cc(NC(=O)Nc3ccc(C(F)(F)F)cc3)ccc2O[C@H]1CN(C)S(=O)(=O)c1ccc(Cl)cc1	·	·	·	–	·	·
O=[N+]([O-])c1ccc(S(=O)(=O)c2ccccc2)nc1	–	–	–	–	109.2	–

High-throughput results from PubChem BioAssay.
